Results on 19 compounds are retold here after ChEMBL document CHEMBL1123425, “Potential antitumor agents. 46. Structure-activity relationships for acridine monosubstituted derivatives of the antitumor agent N-[2-(dimethylamino)ethyl]-9-aminoacridine-4-carboxamide” (1986).

Each structure is given as a SMILES string.

In one assay the test system is HCT-8. Kind of assay: In vitro cytotoxicity against HCT-8 human colon carcinoma cells. The conditions noted are these: read-out: ID50 (the source's name). Format: functional. The procedure, abridged:
(§1)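 Cultured L1210 murine leukemia or HCT-8 human colon carcinoma cells were incubated with drug for 70 h. ID50 is the drug concentration (nM) that reduced cell number to 50% of untreated controls.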

Assay [1] concerns P388. Put plainly: Evaluated in vivo against P388 leukemia cells ( percent increase in life span of treated animals over that of control groups of tumor bearing untreated animals.); k = no activity at all dose levels up to acutely toxic ones. It is filed as functional, organism-based. The conditions noted are these: Mus musculus. The procedure, abridged: (§2)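 Mice received 10⁶ P388 leukemia cells i.p. Drug was dissolved in 0.1 mL of 30% v/v ethanol/water and given i.p. on days 1, 5 and 9 after inoculation. The optimal dose is expressed in mg/kg per day.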

The subject of assay [2] is L1210. Put plainly: In vitro cytotoxicity against L1210 leukemia cells. Conditions: Mus musculus, read-out: ID50 (the source's name). It is filed as functional. The procedure, abridged: as §1
In a further assay the test system is Mus musculus. Kind of assay: In vivo optimal i.p. dose administered on days 1, 5, and 9 after i.p. inoculation of (10E6) P388 leukemia cells. It is filed as functional. The procedure, abridged:
as §2

Assay [3] concerns P388. Kind of assay: Evaluated in vivo against P388 leukemia cells ( percent increase in life span of treated animals over that of control groups of tumor bearing untreated animals.). It is filed as functional, Mus musculus.
The test system of assay [4] is L1210. Put plainly: In vitro cytotoxicity against L1210 leukemia cells. Format: functional. Conditions: Mus musculus, read-out: ID50 (the source's name). The procedure, abridged:
as §1

The term ILS denotes the gain in survival time of treated over control animals, in per cent. On to `Cc1cc(C(=O)NCCN(C)C)c2nc3ccccc3c(N)c2c1`, for which the IC50 worked out at 425 nM with HCT-8 and 590 nM in the assay on L1210 [2]. Also, the ILS result with P388 [1] is “No activity”. For the same compound, the OD in the assay with Mus musculus stood at 30 mg/kg/day.
Take `CN(C)CCNC(=O)c1ccc(Cl)c2c(N)c3ccccc3nc12`: the IC50 in the assay on HCT-8 stood at 360 nM; with L1210 [2], 4.8 nM. In the assay with P388 [3], this compound yielded an ILS of 29%. In the assay with Mus musculus, this compound came in with an OD of 8.9 mg/kg/day.
As for `CN(C)CCNC(=O)c1cccc2c(N)c3cc(Cl)ccc3nc12`, the results for the IC50 in the assay with HCT-8 and in the assay on L1210 [2] were 485 nM and 722 nM, respectively. For the same compound, the ILS entry in the assay with P388 [1] is “No activity”. This compound also displayed an OD with Mus musculus of 13.3 mg/kg/day.
`COc1cccc2nc3c(C(=O)NCCN(C)C)cccc3c(N)c12`: the IC50 in the assay on HCT-8 was 486 nM; in the assay with L1210 [2], 220 nM. Moreover, in the assay on P388 [1], the ILS entry was “No activity”. Besides, the OD in the assay with Mus musculus turned out to be 45 mg/kg/day.
On to `CN(C)CCNC(=O)c1cccc2c(N)c3cccc(Cl)c3nc12`, for which the IC50 in the assay with HCT-8 came out at 33 nM; in the assay with L1210 [2] it was 2.9 nM. Further, the ILS in the assay on P388 [3] was 81%. For the same compound, in the assay on Mus musculus, the OD was 2.6 mg/kg/day.
Turning to `COc1ccc2nc3c(C(=O)NCCN(C)C)cccc3c(N)c2c1`, the IC50 in the assay with HCT-8 amounted to 600 nM; in the assay with L1210 [2] it was 670 nM. The ILS result in the assay on P388 [1] was “No activity”. Besides, in the assay with Mus musculus, the OD was 13.3 mg/kg/day.
For `Cc1ccc2nc3c(C(=O)NCCN(C)C)cccc3c(N)c2c1`, the IC50 in the assay on HCT-8 is 485 nM. For the same compound, the ILS result in the assay on P388 [1] is “No activity”. The compound also returned an OD in the assay with Mus musculus of 13.3 mg/kg/day.
Consider `Cc1ccc2c(N)c3cccc(C(=O)NCCN(C)C)c3nc2c1`, for which the IC50 in the assay with HCT-8 was determined as 120 nM. In addition, the ILS in the assay with P388 [3] stood at 20%. The same compound came in with an OD with Mus musculus of 2.6 mg/kg/day.
As for `CN(C)CCNC(=O)c1cccc2c(N)c3ccccc3nc12`, the IC50 was 66 nM in the assay on HCT-8 and 15 nM in the assay with L1210 [4]. In the assay with Mus musculus, this compound registered an OD of 4.5 mg/kg/day.
Take `Cc1cccc2c(N)c3cccc(C(=O)NCCN(C)C)c3nc12`: the IC50 in the assay with HCT-8 is 11 nM; in the assay with L1210 [2], 0.47 nM. The compound further showed an increase in life span (ILS) in the assay on P388 [3] of 107%. Moreover, the OD with Mus musculus is 2.6 mg/kg/day.
For the compound `COc1ccc2c(N)c3ccccc3nc2c1C(=O)NCCN(C)C`, the IC50 turned out to be 780 nM in the assay with HCT-8 and 300 nM in the assay with L1210 [2]. Besides, in the assay on P388 [1], the ILS entry is “No activity”. This compound displayed an OD in the assay with Mus musculus of 20 mg/kg/day.
Take `COc1cccc2c(N)c3cccc(C(=O)NCCN(C)C)c3nc12`: the figures for the IC50 in the assay on HCT-8 and in the assay on L1210 [2] were 89 nM and 4.3 nM, respectively. The same compound registered an ILS in the assay with P388 [3] of 81%. This compound also registered an OD in the assay on Mus musculus of 3.9 mg/kg/day.
As to `COc1cc(C(=O)NCCN(C)C)c2nc3ccccc3c(N)c2c1`, the IC50 in the assay on HCT-8 came to 32 nM; in the assay with L1210 [2] it was 2.9 nM. The compound also returned an ILS in the assay on P388 [3] of 72%. Further, the OD with Mus musculus turned out to be 5.9 mg/kg/day.
As to `COc1ccc(C(=O)NCCN(C)C)c2nc3ccccc3c(N)c12`, the IC50 was 19 nM in the assay on HCT-8 and 0.55 nM in the assay on L1210 [2]. In the assay with P388 [3], this compound registered an ILS of 27%. Moreover, the OD in the assay on Mus musculus amounted to 8.9 mg/kg/day.
As to `CN(C)CCNC(=O)c1cccc2c(N)c3c(Cl)cccc3nc12`, the values for the IC50 in the assay on HCT-8 and with L1210 [2] were 360 nM and 250 nM, respectively. For the same compound, the ILS entry with P388 [1] was “No activity”. The OD in the assay on Mus musculus was 20 mg/kg/day.
Consider `COc1ccc2c(N)c3cccc(C(=O)NCCN(C)C)c3nc2c1`, for which the ILS entry in the assay with P388 [1] was “No activity”. The OD with Mus musculus worked out at 8.9 mg/kg/day.
Consider `CN(C)CCNC(=O)c1cc(Cl)cc2c(N)c3ccccc3nc12`, for which the IC50 in the assay with HCT-8 worked out at 325 nM; in the assay with L1210 [2] it was 300 nM. For the same compound, the ILS entry in the assay on P388 [1] is “No activity”. Besides, the OD with Mus musculus was found to be 20 mg/kg/day.
As for `CN(C)CCNC(=O)c1cccc2c(N)c3ccc(Cl)cc3nc12`, the IC50 in the assay with HCT-8 came out at 245 nM; with L1210 [2], 105 nM. For the same compound, the ILS result in the assay on P388 [1] is “No activity”. Moreover, the OD with Mus musculus was 8.9 mg/kg/day.
On to `Cc1cccc2nc3c(C(=O)NCCN(C)C)cccc3c(N)c12`, for which the figures for the IC50 in the assay with HCT-8 and in the assay on L1210 [2] were 250 nM and 340 nM, respectively. Also, the ILS entry with P388 [1] is “No activity”. The OD in the assay with Mus musculus is 8.9 mg/kg/day.
